These results are taken from ChEMBL document CHEMBL1137782, “Identification of peptide substrate and small molecule inhibitors of testis-specific serine/threonine kinase1 (TSSK1) by the developed assays” (J Med Chem, 2009).

Series [1] deals with T1, Testis-specific serine/threonine-protein kinase 1 (Homo sapiens) (UniProt Q9BXA7).
T1 sequence (whole entry): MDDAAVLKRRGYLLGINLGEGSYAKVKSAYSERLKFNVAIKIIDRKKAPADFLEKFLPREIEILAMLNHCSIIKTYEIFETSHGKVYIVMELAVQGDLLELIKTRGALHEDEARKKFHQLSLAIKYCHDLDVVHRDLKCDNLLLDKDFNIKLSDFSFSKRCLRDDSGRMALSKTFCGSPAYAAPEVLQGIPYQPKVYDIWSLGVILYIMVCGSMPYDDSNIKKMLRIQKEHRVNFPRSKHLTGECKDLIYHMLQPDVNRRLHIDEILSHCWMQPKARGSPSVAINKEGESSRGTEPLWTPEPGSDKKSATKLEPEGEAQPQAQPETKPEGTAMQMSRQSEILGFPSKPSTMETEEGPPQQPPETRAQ
The series can be described thus: Inhibition of TSSK1-catalyzed phosphorylation of AALVRQMSVAFFFK substrate at 20 uM by luminescent kinase assay. An outline of the steps: (§1)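 Luminescent Kinase-Glo read-out of ATP left after reaction. Buffer 40 mM Tris-HCl, 20 mM MgCl2, 0.1 mg/mL BSA, 2 mM DTT. Final 0.5 μg/well TSSK1, 10 μM Pep8 peptide, 1.5 μM ATP. Incubated 2 h at 37 °C, then an equal volume of Kinase-Glo added for 10 min at room temperature before luminescence (RLU) reading. Controls lacked peptide or lacked TSSK1; staurosporine 100 μM as positive control.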

The target in series [2] is T2, Testis-specific serine/threonine-protein kinase 1 (Homo sapiens, UniProt Q9BXA7).
T2 sequence (Q9BXA7 whole entry): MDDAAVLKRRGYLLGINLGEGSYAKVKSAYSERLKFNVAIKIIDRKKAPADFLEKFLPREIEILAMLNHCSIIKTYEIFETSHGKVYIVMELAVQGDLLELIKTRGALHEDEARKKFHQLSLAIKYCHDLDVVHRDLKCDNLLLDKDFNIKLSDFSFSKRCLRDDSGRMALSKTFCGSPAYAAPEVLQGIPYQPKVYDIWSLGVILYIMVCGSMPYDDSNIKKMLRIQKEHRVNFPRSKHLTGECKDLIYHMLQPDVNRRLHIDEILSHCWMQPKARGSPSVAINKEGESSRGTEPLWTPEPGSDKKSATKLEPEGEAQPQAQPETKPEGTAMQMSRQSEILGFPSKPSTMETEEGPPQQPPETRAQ
The series can be described thus: Inhibition of TSSK1-catalyzed phosphorylation of AALVRQMSVAFFFK substrate by luminescent kinase assay. An outline of the steps:
as §1

The target in series [3] is T2, Testis-specific serine/threonine-protein kinase 1. Nature of the series: Inhibition of TSSK1-catalyzed phosphorylation of AALVRQMSVAFFFK substrate by LC-MS based HTP assay in presence of Pep8-(O2). A digest of the protocol: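 TSSK1 reaction at final 75 ng/well enzyme, 10 μM Pep8, 25 μM ATP in Tris-HCl/MgCl2/BSA/DTT buffer, 90 min at 37 °C. Acetonitrile quench carried 7 μM sulfone internal standard Pep8-P(O2). After 15000g spin, C18 HPLC-MS analysis. Pep8-P concentration calculated from its peak area relative to the internal standard using a normalization factor, and IC50 derived from that.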

The target is the same in series [4]. The series can be described thus: Inhibition of TSSK1-catalyzed phosphorylation of AALVRQMSVAFFFK substrate by LC-MS based HTP assay in absence of Pep8-(O2). An outline of the steps: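 End-point LC-MS read-out of phosphorylated Pep8 (Pep8-P). Reaction in 40 mM Tris-HCl, 20 mM MgCl2, 0.1 mg/mL BSA, 2 mM DTT with final 75 ng/well TSSK1, 10 μM Pep8, 25 μM ATP, run 90 min at 37 °C. Quenched with acetonitrile, spun 15000g 10 min, then analysed by C18 HPLC-MS using formic acid/acetonitrile gradient. IC50 taken from Pep8-P peak area with no internal standard.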

Substrate in series [5]: CSCC[C@H](NC(=O)[C@H](CCC(N)=O)NC(=O)[C@H](CCCNC(=N)N)NC(=O)[C@@H](NC(=O)[C@H](CC(C)C)NC(=O)[C@H](C)NC(=O)[C@H](C)N)C(C)C)C(=O)N[C@@H](CO)C(=O)N[C@H](C(=O)N[C@@H](C)C(=O)N[C@@H](Cc1ccccc1)C(=O)N[C@@H](Cc1ccccc1)C(=O)N[C@@H](Cc1ccccc1)C(=O)N[C@@H](CCCCN)C(=O)O)C(C)C
The series can be described thus: (§2) Activity at TSSK1 by Michaelis-Menten plot. An outline of the steps:
(§3)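 Enzyme time courses quantified phosphorylated Pep8 by LC-MS. ATP was varied 3.13–200 μM with Pep8 at 30 μM, or Pep8 0–40 μM with ATP at 200 μM. Reactions were quenched with acetonitrile containing 7 μM sulfone internal standard. Initial velocities were taken in duplicate and fitted to Michaelis-Menten by nonlinear least squares.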

Substrate in series [6]: Nc1ncnc2c1ncn2[C@@H]1O[C@H](COP(=O)(O)OP(=O)(O)OP(=O)(O)O)[C@@H](O)[C@H]1O
The series is described as §2. An outline of the steps: as §3

In turn, `CCCc1cc(=O)oc2cc3c(c(O)c12)C(=O)CC(C)O3` (stereo not drawn) had an inhibition in series [1] above 40%. 38.7 µM corresponded to half-maximal inhibition in series [2] (IC50).
`O=C(c1ccc(-c2ccc(C(=O)C(O)S(=O)(=O)O)cc2)cc1)C(O)S(=O)(=O)O` (stereo not drawn): the IC50 in series [3] is 19.1 µM; in series [4] it was 14.4 µM; in series [2], 24.8 µM.
For `CC(C)c1nc2cc3c(cc2[nH]c1=O)nc(-c1ccc(C(=O)O)cc1)n3CCCc1ccccc1`, the IC50 in series [3] came out at 38 µM.
Regarding `CCc1cc(=O)oc2cc3c(c(O)c12)C(=O)CC(C)O3` (stereo not drawn), the inhibition in series [1] is above 40%.
As to `CCCCCCCn1c(-c2ccc(O)c(O)c2)nc2cc3[nH]c(=O)c(C(C)C)nc3cc21`, the IC50 in series [3] was 72 µM.
As for `O=c1oc2cc(O)cc(O)c2c2c1CCCC2`, in series [1], the inhibition was above 40%.
On to `CC(C)C[C@H](CC(=O)N[C@H](CCC(N)=O)C(=O)O)NC(=O)c1cc(Cl)ccc1N`, for which the inhibition in series [1] was above 40%.
On to `O=C(c1ccc(-c2ccc(C(=O)C(O)O)cc2)cc1)C(O)O`, for which the inhibition in series [1] is above 40%. Moreover, the IC50 in series [2] was 43.2 µM.
In series [1], `Cc1c(Cc2ccccc2)c(=O)oc2cc(O)cc(O)c12` had an inhibition above 40%.
Consider `C=CC(=O)Oc1cc(O)c2c(CCC)cc(=O)oc2c1`, for which, in series [1], the inhibition was above 40%.
In series [1], `CCCc1c(Cl)c(=O)oc2cc(O)cc(O)c12` came in with an inhibition above 40%.
With `CC(=O)Nc1ccc(-c2nc3cc4[nH]c(=O)c(C)nc4cc3n2CCCc2ccccc2)cc1`, the IC50 in series [3] amounted to 98 µM.

B1: Testis-specific serine/threonine-protein kinase 1 (Homo sapiens), Q9BXA7 (protein)
chain: MDDAAVLKRRGYLLGINLGEGSYAKVKSAYSERLKFNVAIKIIDRKKAPADFLEKFLPREIEILAMLNHCSIIKTYEIFETSHGKVYIVMELAVQGDLLELIKTRGALHEDEARKKFHQLSLAIKYCHDLDVVHRDLKCDNLLLDKDFNIKLSDFSFSKRCLRDDSGRMALSKTFCGSPAYAAPEVLQGIPYQPKVYDIWSLGVILYIMVCGSMPYDDSNIKKMLRIQKEHRVNFPRSKHLTGECKDLIYHMLQPDVNRRLHIDEILSHCWMQPKARGSPSVAINKEGESSRGTEPLWTPEPGSDKKSATKLEPEGEAQPQAQPETKPEGTAMQMSRQSEILGFPSKPSTMETEEGPPQQPPETRAQ
Take B1: the results for the Km in series [5] and in series [6] were 25.2 µM and 50.5 µM, respectively.
